One data set concerns Plasma. Description: Drug metabolism in CD1 mouse plasma assessed as monoacylglycerol conjugate formation at 6 mg/kg, ip dosed once daily for 3 days followed by dosing of 1:1 mixtures of 2-(2-Carboxyethyl)-4-methyl-5-propyl-(3-13C-furan)-3-13Ccarboxylateand test compound on day 4 and 5 measured 1 hr post dose on day 5 by HPLC-MS analysis. The format is ADME, organism-based. To be noted: in vivo. Summed up:
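CMPF given 6 mg/kg i.p. once daily for three days. On days four and five, 1:1 mixtures of stable-isotope-labelled and unlabelled CMPF were dosed. Mice were killed 1 h after the day-five dose. Plasma, adipose, muscle and liver were collected and analysed by HPLC-MS (MS/MS for product ions). Metabolites were identified by their distinctive isotope patterns from the labelled/unlabelled mixture.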

Data set [1] concerns Liver. Kind of data set: Drug metabolism in CD1 mouse liver assessed as monoacylglycerol conjugate formation at 6 mg/kg, ip dosed once daily for 3 days followed by dosing of 1:1 mixtures of 2-(2-Carboxyethyl)-4-methyl-5-propyl-(3-13C-furan)-3-13Ccarboxylateand test compound on day 4 and 5 measured 1 hr post dose on day 5 by HPLC-MS analysis. The format is ADME, organism-based. The note with it: in vivo. Summed up: (§1)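 Mice received CMPF 6 mg/kg intraperitoneally for three days, then 1:1 labeled/unlabeled CMPF mixtures on days four and five. On day five they were euthanized 1 h post-dose, and plasma, adipose, muscle and liver were collected. Samples were analysed by HPLC-MS, with MS/MS of product ions. Metabolites were identified by the distinctive isotope patterns from the 1:1 label mixture.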

Data set [2] is described as follows: Drug metabolism in CD1 mouse adipose assessed as loss of C2 carboxyl during fragmentation at 6 mg/kg, ip dosed once daily for 3 days followed by dosing of 1:1 mixtures of 2-(2-Carboxyethyl)-4-methyl-5-propyl-(3-13C-furan)-3-13Ccarboxylate and test compound on day 4 and 5 measured 1 hr post dose on day 5 by HPLC-MS analysis. The format is ADME, organism-based, Adipose tissue. The note with it: in vivo. In short, it runs like this: as §1

Data set [3] has as its system Liver. Kind of data set: Drug metabolism in CD1 mouse liver assessed as glycerol conjugate formation at 6 mg/kg, ip dosed once daily for 3 days followed by dosing of 1:1 mixtures of 2-(2-Carboxyethyl)-4-methyl-5-(1-propyl-1-13C)furan-3-carboxylic Acid and test compound on day 4 and 5 measured 1 hr post dose on day 5 by HPLC-MS analysis. To be noted: in vivo. Type of data set: ADME, organism-based. In short, it runs like this: as §1

Data set [4] is described as follows: Volume of distribution in mouse at 1 mg/kg, iv. To be noted: in vivo. Type of data set: ADME, organism-based. In short, it runs like this: (§2)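 Mouse pharmacokinetics after single intravenous CMPF dosing at 1 or 3 mg/kg. Plasma exposure was followed over time to derive AUC, C0, terminal half-life, clearance and volume of distribution.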
Data set [5] is described as follows: Drug metabolism in CD1 mouse adipose assessed as loss of C2 carboxyl during fragmentation at 6 mg/kg, ip dosed once daily for 3 days followed by dosing of 1:1 mixtures of 2-(2-Carboxyethyl)-4-methyl-5-(1-propyl-1-13C)furan-3-carboxylic Acid and test compound on day 4 and 5 measured 1 hr post dose on day 5 by HPLC-MS analysis. The note with it: in vivo. The format is ADME, organism-based, Adipose tissue. Summed up: as §1

Data set [6] can be described thus: Drug metabolism in CD1 mouse muscle assessed as diacylglycerol conjugate formation at 6 mg/kg, ip dosed once daily for 3 days followed by dosing of 1:1 mixtures of 2-(2-Carboxyethyl)-4-methyl-5-propyl-(3-13C-furan)-3-13Ccarboxylateand test compound on day 4 and 5 measured 1 hr post dose on day 5 by HPLC-MS analysis. The format is ADME, organism-based, Muscle tissue. The note with it: in vivo. In short, it runs like this:
as §1

The nature of data set [7]: Drug metabolism in CD1 mouse adipose assessed as diacylglycerol conjugate formation at 6 mg/kg, ip dosed once daily for 3 days followed by dosing of 1:1 mixtures of 2-(2-Carboxyethyl)-4-methyl-5-propyl-(3-13C-furan)-3-13Ccarboxylateand test compound on day 4 and 5 measured 1 hr post dose on day 5 by HPLC-MS analysis. The format is ADME, organism-based, Adipose tissue. To be noted: in vivo. In short, it runs like this: as §1

A further data set has as its target CYP2D6 (Homo sapiens, UniProt P10635). Kind of data set: Inhibition of human microsomal CYP2D6 at 10 uM after 3 mins by single quad LC/MS analysis. The note with it: microsomes. Type of data set: ADME.
The subject of data set [8] is Liver. Description: Drug metabolism in CD1 mouse liver assessed as loss of C2 carboxyl during fragmentation at 6 mg/kg, ip dosed once daily for 3 days followed by dosing of 1:1 mixtures of 2-(2-(Carboxy-13C)ethyl)-4-methyl-5-propylfuran-3-carboxylic-2-13C Acid and test compound on day 4 and 5 measured 1 hr post dose on day 5 by HPLC-MS analysis. To be noted: in vivo. The format is ADME, organism-based. Summed up:
as §1

Data set [9] is described as follows: Suppression of high glucose stimulated insulin secretion in mouse pancreatic islets at 200 uM treated for 24 hrs followed by glucose stimulation for 20 mins by HTRF assay relative to control. The format is ADME, cell-based. The note with it: pancreatic islet. Summed up:
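Mouse islet screening assay in high-glucose (20 mM) medium with compounds at 200 µM. Insulin secretion is expressed as fold change relative to vehicle. Mean of n = 4 experiments with SEM; significance by Student's t-test, p ≤ 0.05.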
In general terms: In TR-FRET formats the signal depends on donor and acceptor labels being close together.

Data set [10] concerns Liver. Description: Drug metabolism in CD1 mouse liver assessed as loss of C2 carboxyl during fragmentation at 6 mg/kg, ip dosed once daily for 3 days followed by dosing of 1:1 mixtures of 2-(2-Carboxyethyl)-4-methyl-5-propyl-(3-13C-furan)-3-13Ccarboxylate and test compound on day 4 and 5 measured 1 hr post dose on day 5 by HPLC-MS analysis. Type of data set: ADME, organism-based. The note with it: in vivo. Summed up:
as §1

Data set [11] is described as follows: Clearance in mouse at 1 mg/kg, iv. The format is ADME, organism-based. The note with it: in vivo.
Data set [12] in a line: Suppression of KCl-stimulated insulin secretion in mouse pancreatic islet at 200 uM incubated for 24 hrs followed by KCl stimulation for 20 mins by HTRF assay. Type of data set: ADME, cell-based. Summed up:
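Mouse islets treated with compounds at 200 µM. Insulin secretion was then measured under low- and high-glucose GSIS conditions and under KCl stimulation, and intracellular insulin content was measured. Mean of n = 4-5 experiments with SEM.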

The nature of data set [13]: Drug metabolism in CD1 mouse adipose assessed as diacylglycerol conjugate formation at 6 mg/kg, ip dosed once daily for 3 days followed by dosing of 1:1 mixtures of 2-(2-(Carboxy-13C)ethyl)-4-methyl-5-propylfuran-3-carboxylic-2-13C Acid and test compound on day 4 and 5 measured 1 hr post dose on day 5 by HPLC-MS analysis. The note with it: in vivo. The format is ADME, organism-based, Adipose tissue. In short, it runs like this: as §1

A short description of data set [14]: Initial plasma concentration in mouse at 1 mg/kg, iv. Type of data set: ADME, organism-based. Summed up:
as §2

Data set [15] is described as follows: Drug metabolism in CD1 mouse adipose assessed as oxidative metabolites formation at 6 mg/kg, ip dosed once daily for 3 days followed by dosing of 1:1 mixtures of 2-(2-Carboxyethyl)-4-methyl-5-(1-propyl-1-13C)furan-3-carboxylic Acid and test compound on day 4 and 5 measured 1 hr post dose on day 5 by HPLC-MS analysis. Type of data set: ADME, organism-based, Adipose tissue. The note with it: in vivo. In short, it runs like this: as §1

A further data set deals with Hepatocyte. Description: Cytotoxicity against mouse primary hepatocytes assessed as fold change in capase3/7 activity by Caspase-Glo 3/7 assay relative to DMSO. Type of data set: cell-based.
A short description of data set [16]: Drug metabolism in CD1 mouse adipose assessed as glycerol conjugate formation at 6 mg/kg, ip dosed once daily for 3 days followed by dosing of 1:1 mixtures of 2-(2-Carboxyethyl)-4-methyl-5-(1-propyl-1-13C)furan-3-carboxylic Acid and test compound on day 4 and 5 measured 1 hr post dose on day 5 by HPLC-MS analysis. Type of data set: ADME, organism-based, Adipose tissue. The note with it: in vivo. In short, it runs like this:
as §1

Data set [17] is described as follows: Drug metabolism in CD1 mouse adipose assessed as diacylglycerol conjugate formation at 6 mg/kg, ip dosed once daily for 3 days followed by dosing of 1:1 mixtures of 2-(2-Carboxyethyl)-4-methyl-5-(1-propyl-1-13C)furan-3-carboxylic Acid and test compound on day 4 and 5 measured 1 hr post dose on day 5 by HPLC-MS analysis. To be noted: in vivo. Type of data set: ADME, organism-based, Adipose tissue. Summed up: as §1

Data set [18] can be described thus: Initial plasma concentration in mouse at 6 mg/kg, iv. Type of data set: ADME, organism-based.
The nature of data set [19]: AUC in mouse at 1 mg/kg, iv. Type of data set: ADME, organism-based. To be noted: in vivo.

Chain of CYP2D6 (P10635 whole entry, the tested form may be a part): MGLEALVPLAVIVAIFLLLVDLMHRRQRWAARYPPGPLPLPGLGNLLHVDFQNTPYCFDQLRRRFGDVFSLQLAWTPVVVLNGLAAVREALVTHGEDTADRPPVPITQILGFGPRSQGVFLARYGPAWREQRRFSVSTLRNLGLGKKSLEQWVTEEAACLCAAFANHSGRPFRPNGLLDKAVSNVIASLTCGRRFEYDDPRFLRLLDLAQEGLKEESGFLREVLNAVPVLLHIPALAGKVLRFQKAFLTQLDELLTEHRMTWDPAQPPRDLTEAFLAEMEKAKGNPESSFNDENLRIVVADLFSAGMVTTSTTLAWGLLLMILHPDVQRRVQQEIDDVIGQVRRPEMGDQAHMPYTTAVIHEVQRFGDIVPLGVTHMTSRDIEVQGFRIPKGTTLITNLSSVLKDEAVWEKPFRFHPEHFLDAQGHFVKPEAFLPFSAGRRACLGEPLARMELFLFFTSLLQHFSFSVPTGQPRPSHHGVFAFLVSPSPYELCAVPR

A word on the Vd: it is a proportionality between amount in the body and measured concentration, not a real space. A lower Vd goes with little distribution into tissue. The inhibition is the drop in the measured response relative to a control, in per cent. Higher therefore signals a response far below the control. A word on the clearance: it is a measure of how efficiently the substance is removed, as volume per time. Low readings indicate a low capacity for elimination, high ones a high capacity for elimination. One may read the AUC as concentration integrated over time. A low value points to less exposure. Turning to `CCCc1oc(CCC(=O)O)c(C(=O)O)c1C`, the Drug metabolism result is given as “Metabolite_Notdetected” in the data set with Plasma; “Metabolite_Notdetected” in the data set on Liver [1]; “Metabolite_Detected” in data set [2]; “Metabolite_Notdetected” in the data set on Liver [3]; “Metabolite_Detected” in data set [5]; “Metabolite_Notdetected” in data set [6]. Also, the Drug metabolism entry in data set [7] is “Metabolite_Notdetected”; with Liver [8], “Metabolite_Detected”; with Liver [10], “Metabolite_Detected”; in data set [13], “Metabolite_Notdetected”; in data set [15], “Metabolite_Notdetected”; in data set [16], “Metabolite_Notdetected”. Also, the Drug metabolism result in [17] is listed as “Metabolite_Notdetected”. The molecule also had a Vd in data set [4] of 0.2 L/kg. On CYP2D6, the inhibition at 0.05 h, 10 µM amounted to 0%. Also, the Activity result in data set [9] and in data set [12] was “Toxic” throughout. The clearance in [11] was 0.66 mL/min/kg. For the same molecule, the C0 in data set [14] was 53.3 µM; in data set [18], 200 to 250 µM. Also, in the data set with Hepatocyte, the fold change (FC) fell in the range of 0.7 to 0.8. Besides, the AUC in [19] stood at 89.3 µM·h.

For the origin of these results see ChEMBL document CHEMBL4004837, “Synthesis and Characterization of Urofuranoic Acids: In Vivo Metabolism of 2-(2-Carboxyethyl)-4-methyl-5-propylfuran-3-carboxylic Acid (CMPF) and Effects on in Vitro Insulin Secretion” (J Med Chem, 2017).
